Assays:
[1] = Renal clearance in healthy human at 1000 […], po administered as single dose; assay type: ADME, organism-based, Kidney; design: route oral; details: in vivo, read-out: CL_renal (converted)
How it was run: (§1)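 Renal clearance (CL_r) came from noncompartmental analysis of plasma drawn through 96 h and urine collected over fixed intervals to 96 h. Subjects were fasted healthy volunteers, six per dose cohort, given one oral dose with 240 ml water. Plasma and urine were assayed by LC-MS/MS after solid-phase extraction, with urine LLOQ 200 ng/ml. Values are means (SD).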

Homo sapiens [2] = assay: Toxicity in healthy human assessed as occurrence of oral hypoesthesia at 1000 […], po; assay type: organism-based; design: route oral; details: in vivo
[3] = Renal clearance in healthy human at 50 […], po administered as single dose; assay type: ADME, organism-based, Kidney; design: route oral; details: in vivo, read-out: CL_renal (converted); how it was run: as §1
Homo sapiens [4] = assay: Toxicity in healthy human assessed as occurrence of nausea at 50 […], po; assay type: organism-based; design: route oral; details: in vivo
[5] = Terminal phase elimination half-life in healthy human at 1500 mg, po administered single dose; details: in vivo
Homo sapiens [6] = assay: Toxicity in healthy human assessed as occurrence of nausea at 125 […], po; assay type: organism-based; design: route oral; details: in vivo
Homo sapiens [7] = assay: Toxicity in healthy human assessed as occurrence of contact dermatitis at 1500 […], po; assay type: organism-based; design: route oral; details: in vivo
How it was run: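 Randomized, double-blind, placebo-controlled single ascending oral doses in healthy volunteers (cohorts of 6 active, 2 placebo; 25–1,500 mg). After a 10-h fast, dose given with 240 ml water; fasting continued 4 h. Subjects were confined to 96 h postdose. AEs were recorded throughout dosing and at follow-up, reported as number and percentage of subjects with events per treatment.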

Homo sapiens [8] = assay: Toxicity in healthy human assessed as occurrence of erythema at 500 […], po; assay type: organism-based; design: route oral; details: in vivo
Homo sapiens [9] = assay: Terminal volume of distribution in healthy human at 50 mg, po administered as single dose; details: in vivo

With `COc1c(N2C[C@@H](C)C[C@H](N)C2)ccc2c(=O)c(C(=O)O)cn(C3CC3)c12` [NEMONOXACIN] the CL renal [1] was 1.4 mL/min/kg, the Activity (Homo sapiens [2]) was 17% and the CL renal [3] was 2 mL/min/kg. For the same molecule, the Activity (Homo sapiens [4]) was 0%, the half-life [5] was 13 h and the Activity (Homo sapiens [6]) was 0%. The Activity (Homo sapiens [7]) was 0%, the Activity (Homo sapiens [8]) was 0% and the Vbeta (Homo sapiens [9]) was 2.78 L/kg.

— ChEMBL document CHEMBL1212766, “Dose escalation study of the safety, tolerability, and pharmacokinetics of nemonoxacin (TG-873870), a novel potent broad-spectrum nonfluorinated quinolone, in healthy volunteers” (Antimicrob Agents Chemother, 2010)
